Measured values as given in ChEMBL document CHEMBL5344428, “Discovery, Crystallographic Studies, and Mechanistic Investigations of Novel Phenylalanine Derivatives Bearing a Quinazolin-4-one Scaffold as Potent HIV Capsid Modulators” (J Med Chem, 2023).

Experiments:
[1] = Cytotoxicity against human MT4 cells assessed as reduction in cell viability incubated for 5 days by MTT assay; format: toxicity, cell-based; details: MT4 cells, time 5 day
Outline: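 Uninfected MT-4 cells were exposed to compound, and viability was read by the MTT method. […] Each value was run in at least triplicate and averaged from at least three independent experiments.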

[2] = test system: Human immunodeficiency virus 1; experiment: Antiviral activity against HIV1 IIIB infected in human MT4 cells assessed as reduction in virus induced cytopathic effect measured after 5 days by MTT assay; format: functional, organism-based; details: Human immunodeficiency virus 1, IIIB, MT4, 120 h
Outline: (§1)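 MT-4 cells were infected with HIV-1 IIIB or HIV-2 ROD, and cell viability was read by MTT. […] Each value was run in at least triplicate and averaged from at least three independent experiments.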

[3] = Selectivity index, ratio of CC50 for cytotoxicity against human MT4 cells to EC50 for antiviral activity against HIV1 IIIB infected in human MT4 cells; format: toxicity, cell-based; details: read-out: Ratio CC50/EC50
Outline: (§2)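 SI is CC50 divided by EC50. CC50 comes from MTT viability of uninfected MT-4 cells. EC50 comes from MTT-read protection of MT-4 cells infected with HIV-1 IIIB or HIV-2 ROD. Each value was run in at least triplicate.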

[4] = Selectivity ratio of EC50 for antiviral activity against HIV1 IIIB infected in human MT4 cells to EC50 for antiviral activity against HIV2 ROD infected in human MT4 cells; format: toxicity, cell-based
Outline: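 Ratio is EC50 against HIV-1 IIIB divided by EC50 against HIV-2 ROD. Both EC50 values come from MTT-read protection of infected MT-4 cells.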

[5] = test system: Human immunodeficiency virus 2; experiment: Antiviral activity against HIV2 ROD infected in human MT4 cells assessed as reduction in virus induced cytopathic effect measured after 5 days by MTT assay; format: functional, organism-based; details: Human immunodeficiency virus 2, ROD, MT4, 120 h; outline: as §1
[6] = Selectivity index, ratio of CC50 for cytotoxicity against human MT4 cells to EC50 for antiviral activity against HIV2 ROD infected in human MT4 cells; format: toxicity, cell-based; details: read-out: Ratio CC50/EC50; outline: as §2

SMILES | CC50 at 120 h [1] [µM] | EC50 [2] [µM] | selectivity ratio [3] | Ratio EC50 [4] | EC50 [5] [µM] | selectivity ratio [6]
COc1ccc(N(C)C(=O)[C@H](Cc2cc(F)cc(F)c2)NC(=O)CN2CCN(C(=O)Cc3c(C)[nH]c4ccccc34)CC2=O)cc1 | 76.9 | 20.8 | 3.69 | 1.06 | 19.7 | 3.91
COc1ccc(N(C)C(=O)[C@H](Cc2cc(F)cc(F)c2)NC(=O)CN(C(=O)Cc2c(C)[nH]c3ccccc23)C2CC2)cc1 | 112 | 3.08 | 36 | 0.18 | 17.3 | 6
COc1ccc(-n2c(SCc3ncccn3)nnc2[C@H](Cc2ccccc2)NC(=O)Cc2c(C)[nH]c3ccccc23)cc1 | 106 | 1.81 | 58 | 0.24 | 7.43 | 14
C#CCSc1nnc([C@H](Cc2ccccc2)NC(=O)Cc2c(C)[nH]c3ccccc23)n1-c1ccc(OC)cc1 | 24.7 | 2.05 | 12 | 0.52 | 3.94 | 6
COc1ccc(N(C)C(=O)[C@H](Cc2ccccc2)NC(=O)CN2CCN(C(=O)Cc3c[nH]c4ccccc34)CC2=O)cc1 | 112 | 15 | 7.51 | 3.06 | 4.89 | 23
COc1ccc(N(C)C(=O)[C@H](Cc2ccccc2)NC(=O)Cn2ccc(NC(=O)c3ccccc3F)cc2=O)cc1 | 81.4 | 17.9 | 4.55 | 2.26 | 7.92 | 10.3
COc1ccc(-n2c([C@H](Cc3cc(F)cc(F)c3)NC(=O)CN3CCN(S(=O)(=O)c4ccc(N)cc4)CC3)nc3cc(S(C)(=O)=O)ccc3c2=O)cc1 | > 160 | 0.68 | > 236 | 4.53 | 0.15 | > 1040
COc1ccc(N(C)C(=O)[C@H](Cc2ccccc2)NC(=O)CN2CCN(C(=O)Cc3c[nH]c4ccc(F)cc34)CC2=O)cc1 | 90.1 | 21.8 | 4.13 | 4.83 | 4.52 | 19.9
COc1ccc(N(C)C(=O)[C@H](Cc2cc(F)cc(F)c2)NC(=O)CN(Cc2ccc(C#N)cc2)C(=O)Cc2c[nH]c3ccc(Br)cc23)cc1 | 87.6 | 5.61 | 16 | 0.36 | 15.7 | 6
COc1ccc(N(C)C(=O)[C@H](Cc2ccccc2)NC(=O)Cn2ccc(NC(=O)c3ccccc3)cc2=O)cc1 | 86.5 | 16.8 | 5.15 | 3.46 | 4.86 | 17.8
COc1ccc(-n2c(S)nnc2[C@H](Cc2ccccc2)NC(=O)Cc2c(C)[nH]c3ccccc23)cc1 | 133 | 4.94 | 27 | 0.47 | 10.6 | 13
COc1ccc(N(C)C(=O)[C@H](Cc2cc(F)cc(F)c2)NC(=O)CN2CCN(C(=O)c3ccc(NC(=O)C4CC4)cc3)CC2=O)cc1 | 88.6 | 14.4 | 6.17 | 0.95 | 15.1 | 5.87
COc1ccc(N(C)C(=O)[C@H](Cc2ccccc2)NC(=O)Cn2ccc(NC(=O)c3ccc(C#N)cc3)cc2=O)cc1 | 137 | 16.8 | 8.18 | 0.94 | 17.8 | 7.69
COc1ccc(-n2c(SCCC3OCCCO3)nnc2[C@H](Cc2ccccc2)NC(=O)Cc2c(C)[nH]c3ccccc23)cc1 | 32.3 | 1.64 | 20 | 0.25 | 6.65 | 5
COc1ccc(-n2c(SCC(N)=O)nnc2[C@H](Cc2ccccc2)NC(=O)Cc2c(C)[nH]c3ccccc23)cc1 | 118 | 0.88 | 135 | 0.24 | 3.74 | 32
COc1ccc(N(C)C(=O)[C@H](Cc2cc(F)cc(F)c2)NC(=O)CN(Cc2ccc(F)cc2)C(=O)Cc2c[nH]c3ccc(Br)cc23)cc1 | 17.8 | 2.93 | 6 | < 0.16 | > 17.8 | < 1
COc1ccc(N(C)C(=O)[C@H](Cc2cc(F)cc(F)c2)NC(=O)CN2CCN(C(=O)c3ccc(NC(=O)C(F)(F)F)cc3)CC2=O)cc1 | 150 | 13.7 | 10.9 | 0.83 | 16.6 | 9.09
COc1ccc(-n2c(SCCS(C)(=O)=O)nnc2[C@H](Cc2ccccc2)NC(=O)Cc2c(C)[nH]c3ccccc23)cc1 | 162 | 3.87 | 42 | 0.24 | 16 | 10
COc1ccc(-n2c(SCC(F)F)nnc2[C@H](Cc2ccccc2)NC(=O)Cc2c(C)[nH]c3ccccc23)cc1 | 24.4 | 2.54 | 10 | 0.35 | 7.33 | 3
Nc1ccc(S(=O)(=O)N2CCN(CC(=O)N[C@@H](Cc3ccccc3)c3nc4ccccc4c(=O)n3-c3ccc(S(=O)(=O)N4CCOCC4)cc3)CC2)cc1 | > 159 | 0.15 | > 1040 | 1.5 | 0.1 | > 1560
COc1ccc(-n2c(SCc3ccccn3)nnc2[C@H](Cc2ccccc2)NC(=O)Cc2c(C)[nH]c3ccccc23)cc1 | 24.2 | 2.61 | 9 | 0.63 | 4.16 | 6
COc1ccc(N(C)C(=O)[C@H](Cc2ccccc2)NC(=O)Cn2ccc(N)cc2=O)cc1 | 261 | 29.1 | 8.98 | 1.47 | 19.7 | 13.2
COc1ccc(N(C)C(=O)[C@H](Cc2cc(F)cc(F)c2)NC(=O)CN(Cc2ccc(F)cc2)C(=O)Cn2nc(C(F)(F)F)c3ccccc32)cc1 | 108 | 2.53 | 42 | 0.2 | 12.9 | 8
COc1ccc(N(C)C(=O)[C@H](Cc2cc(F)cc(F)c2)NC(=O)CN(C(=O)Cc2ccc(B3OC(C)(C)C(C)(C)O3)cc2)C2CC2)cc1 | 89 | 5.18 | 17 | 0.53 | 9.71 | 9
